Measured values: ChEMBL document CHEMBL1275359, “Pro-apoptotic activity of lipidic α-amino acids isolated from Protopalythoa variabilis” (Bioorg Med Chem, 2010)
Active and inactive are the calls of the source.

Assays:
Type in all cases: functional, cell-based
SF-295 = test: Cytotoxicity against human SF295 cells at 5 ug/ml after 72 hrs by MTT assay
In short: (§1)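 Cells kept in log-phase growth in RPMI-1640 with 2 mM glutamine, 10% fetal calf serum, streptomycin and 100 U/ml penicillin at 37 °C, 5% CO₂. Single concentration of 5 µg/ml applied for 72 h. Growth read by MTT, reported as percent growth inhibition relative to untreated cells. Data from three to four experiments.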

HCT-8 = test: Cytotoxicity against human HCT8 cells at 5 ug/ml after 72 hrs by MTT assay; in short: as §1
MDA-MB-435 = test: Cytotoxicity against human MDA-MB-435 cells at 5 ug/ml after 72 hrs by MTT assay; in short: as §1
HL-60 = test: Cytotoxicity against human HL60 cells at 5 ug/ml after 72 hrs by MTT assay; in short: as §1

Measured: Activity

CCCCCCCCCCC(N)C(=O)OC (stereo not drawn)
active: all assays above

CCCCCCCCC(N)C(=O)OC (stereo not drawn)
active: all assays above
